Assay outcomes: PubChem, several laboratories
MBD2 DNA inh = inhibitors of MBD2 binding to methylated DNA, primary screen, biochemical, TR-FRET, DNA-binding domain, human. Methyl-CpG-binding domain protein 2 (Homo sapiens), Q9UBB5. MBD2 binding to methylated oligonucleotide. inhibition, % at 4.4 µM. 0.31% of 370,000 active; in the data active means inhibition above about 13%
Target sequence (Q9UBB5 whole entry, looked up, the tested form may be a part): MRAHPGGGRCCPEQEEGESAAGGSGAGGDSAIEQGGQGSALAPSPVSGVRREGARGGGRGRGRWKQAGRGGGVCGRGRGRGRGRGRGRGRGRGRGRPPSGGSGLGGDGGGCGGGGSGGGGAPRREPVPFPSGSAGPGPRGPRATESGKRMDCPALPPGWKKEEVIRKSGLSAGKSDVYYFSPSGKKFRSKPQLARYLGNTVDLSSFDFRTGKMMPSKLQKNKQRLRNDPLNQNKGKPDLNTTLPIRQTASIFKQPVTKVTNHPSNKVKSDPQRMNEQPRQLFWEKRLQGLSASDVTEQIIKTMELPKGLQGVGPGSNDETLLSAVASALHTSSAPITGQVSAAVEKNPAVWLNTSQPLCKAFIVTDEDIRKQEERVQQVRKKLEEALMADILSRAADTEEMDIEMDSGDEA
TDP2 absorb = human TDP2 enzyme inhibitors, primary screen, biochemical, epi absorbance, recombinant enzyme. inhibition, % at 12.8 µM. Tyrosyl-DNA phosphodiesterase 2 (Homo sapiens), O95551. 0.34% of 370,000 active. AID 720702, 2013. T5PNP hydrolysis, p-nitrophenol absorbance 415 nm;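 active means inhibition above the mean of all tested compounds plus 3 SD, set per campaign, cut at about 25% in these data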;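 further: 0% = DMSO with enzyme and 100% = buffer with substrate but no TDP2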
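Evaluation: % inhibition relative to enzyme-containing and enzyme-free wells. Material: recombinant human TDP2. Benchmarks: enzyme-free and DMSO wells. Timing: enzyme reaction with compound for 2 h at 37 °C. Compound dosing: 12.8 µM only. Measured by: p-Nitrophenol epi absorbance. Reagent: T5PNP substrate at 5 mM, a TopII-DNA adduct mimic. Replication: single well per compound.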
UHRF1 binding = UHRF1 methylated DNA binding inhibitors, primary screen, counter-screen for MBD2 inhibitor project, biochemical, TR-FRET, human UHRF1, single concentration; inhibition, % at 4.4 µM; 0.75% of 370,000 active; AID 687016, 2013; E3 ubiquitin-protein ligase UHRF1 (Homo sapiens), Q96T88; UHRF1 binding to methylated oligo; in the data active means inhibition above about 21%;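 further: UHRF1 SRA domain binding a hemimethylated CpG hairpin DNA probe; 0% = median of test compound wells and 100% = reference inhibitor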
CASP6 VEID inh = human caspase-6 inhibitors, primary screen, biochemical, VEID-R110 fluorescence, single point, set 2. AID 686996, 2013. inhibition, % at 12.5 µM. purified caspase-6, Z-VEID-R110 cleavage fluorescence. P55212. 0.53% of 350,000 active;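 active means mean inhibition across replicates at least about 35%, with every replicate also reaching that limit, limit read from the data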;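 further: 0% = median of neutral control wells and 100% = no fluorescence left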
Target sequence (P55212 24-179 limits assumed): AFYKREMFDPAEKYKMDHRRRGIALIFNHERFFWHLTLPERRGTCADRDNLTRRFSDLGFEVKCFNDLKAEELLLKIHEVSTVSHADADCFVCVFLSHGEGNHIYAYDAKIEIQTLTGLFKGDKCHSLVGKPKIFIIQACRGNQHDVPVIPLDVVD
Target sequence (P55212 194-293 limits assumed): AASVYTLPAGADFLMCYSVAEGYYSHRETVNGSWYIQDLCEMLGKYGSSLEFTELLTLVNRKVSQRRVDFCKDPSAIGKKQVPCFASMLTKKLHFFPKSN
NSD2 inh = NSD2 histone methyltransferase inhibitors, primary screen, biochemical, AlphaScreen, single concentration, set 2. 0.54% of 310,000 active. NSD2 peptide methylation, 120 min. inhibition, % at 12.5 µM. Histone-lysine N-methyltransferase NSD2 (Homo sapiens), O96028. AID 743445, 2014; in the data active means inhibition above about 50%
LEDGF integ inh = blockers of LEDGF/p75-dependent integrase strand transfer – biochemical, TR-FRET, high throughput, primary screen; inhibition, % at 3.7 µM; 0.64% of 370,000 active; TR-FRET IN-LEDGF/p75 DNA integration, Eu/Cy5; HIV-1 integrase (with human LEDGF/p75);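 active means inhibition above the screen-wide mean plus 3 SD, cut at about 13% in these data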;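 further: signal is the Cy5 over europium emission ratio at 671 and 618 nm; 0% = plate median of compound wells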
UHRF1 ctr MBD2 = UHRF1 methylated DNA binding inhibitors, counter-screen for MBD2 inhibitor project, biochemical, TR-FRET, human UHRF1; shares compounds with MBD2 DNA inh; 25% of 1,000 active; inhibition, % at 4.4 µM; UHRF1 binding to methylated oligonucleotide; in the data active means inhibition above about 21%;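 further: UHRF1 SRA domain binding a labeled hemimethylated CpG hairpin DNA; 0% = vehicle only and 100% = reference inhibitor with vehicle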
MBD2 confirm = inhibitors of MBD2 binding to methylated DNA, confirmation, biochemical, TR-FRET, DNA-binding domain, human; 26% of 1,000 active; inhibition, % at 4.4 µM; shares compounds with MBD2 DNA inh; AID 720531, 2013; TR-FRET MBD2-DBD binding to methylated oligonucleotide
TDP2 inh conf = human TDP2 enzyme inhibitors, retest, confirmation, biochemical, epi absorbance, recombinant enzyme. shares compounds with TDP2 absorb. absorbance read-out. inhibition, % at 12.8 µM. 22% of 1,100 active. AID 743263, 2014; in the data active means inhibition above about 25%;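 further: 0% = vehicle with enzyme and 100% = no enzyme buffer only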
IN multimer act = HIV-1 IN multimer formation enhancers, counter-screen for LEDGF/p75 integration inhibitor project, biochemical, TR-FRET; shares compounds with LEDGF integ inh; TR-FRET HIV-1 integrase multimerization; activation, % at 7.7 µM; 17% of 2,000 active; in the data active means activation above about 8.9%
TRFRET interf = TR-FRET optical interference artefacts, confirmation, artefact control for LEDGF/p75-dependent integration inhibitor project, biochemical, HIV-1 IN multimerization. TR-FRET optical interference counterscreen. 2,000 tested, under 10 active. inhibition, % at 7.7 µM. shares compounds with LEDGF integ inh;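 active means inhibition above the mean over all tested compounds plus 3 SD, which no compound reached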;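 further: 0% = integrase with antibodies and DMSO and 100% = antibodies without integrase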
LEDGF integ conf = inhibitors of HIV-1 IN-LEDGF/p75 DNA integration, confirmation, biochemical, TR-FRET; inhibition, % at 3.7 µM; 36% of 2,000 active; shares compounds with LEDGF integ inh; TR-FRET LEDGF/p75-dependent HIV-1 integration
* marks the source's active call; other numbers are inactive results; nt = no result given. Hits are enriched below; roughly 1.8% of the tested compounds scored in any of these assays. Unless noted, no stated cut-off is given here; in the data, active means inhibition above about 14%; inactive means the rest.

SMILES	MBD2 DNA inh	TDP2 absorb	UHRF1 binding	CASP6 VEID inh	NSD2 inh	LEDGF integ inh	UHRF1 ctr MBD2	MBD2 confirm	IN multimer act	TRFRET interf	LEDGF integ conf	others
O=S1(=O)CC(N2CCN(CCO)CC2)CN1Cc1cn(Cc2ccc(C(F)(F)F)cc2)nn1 (stereo not drawn)	14*	11	16	-8	nt	-3	8	3	nt	nt	nt
O=C(/C=C/c1cccs1)Nc1scc(-c2ccccc2)c1C(=O)O	14*	16	22*	54*	nt	23*	2	2	2	-8	35*
CC1Cn2c(Cc3ccccc3)nnc2S1 (stereo not drawn)	1	-11	5	1	2	3	nt	nt	nt	nt	nt
C=CC(=O)N1C/C(=C/c2ccc(F)cc2)C(=O)/C(=C\c2ccc(F)cc2)C1	15*	-14	40*	78*	3	14*	25*	15*	11*	-54	18*
COc1ccc2c3c([nH]c2c1)[C@H](CO)N(Cc1ccc(Cl)cc1)CC31CN(Cc2nccs2)C1	nt	nt	nt	-2	nt	nt	nt	nt	nt	nt	nt
O=C(Cc1nnc(NC(=O)c2ccccc2)s1)N/N=C/c1ccco1	19*	-2	27*	5	-1	36*	9	2	1	-5	3
O=C(NC(=S)NC1CCS(=O)(=O)C1)c1ccccc1 (stereo not drawn)	-3	10	0	1	1	-1	nt	nt	nt	nt	nt
COc1ccccc1NC(=O)N[C@H]1CC[C@H](CCNS(=O)(=O)c2ccc(C)cc2)O[C@H]1CO	nt	nt	nt	4	nt	nt	nt	nt	nt	nt	nt
CCc1ccc(/C=C2\C(=N)N3N=C(CC(=O)N4CCCCC4)SC3=NC2=O)cc1	4	5	4	0	0	3	nt	nt	nt	nt	nt
CN1CCN(C(=S)c2cn(Cc3ccccc3)c3ccccc23)CC1	-7	-16	-1	-8	nt	-3	nt	nt	nt	nt	nt
Cc1ccc(C)n1C(CC(=O)O)c1ccc(C#N)cc1 (stereo not drawn)	27*	-4	95*	14	4	47*	11	5	2	-6	13
CN(C)c1ccc(O)c2c1CC1CC3[C@@H](N(C)C)C(=O)C(C(N)=O)=C(O)[C@]3(O)C(=O)C1=C2O (stereo partly drawn)	35*	10	80*	66*	nt	77*	36*	15*	51*	-182	48*
CS(=O)(=O)c1ccc(C(=O)Nc2cccc(-c3nc4ccccc4[nH]3)c2)cc1	0	-8	5	-2	-4	1	nt	nt	nt	nt	nt
O=C(O)c1cc2ccccc2c2c1C(=O)c1ccccc1-2	-9	-2	-13	1	-2	0	nt	nt	nt	nt	nt
O=C(/C=C/c1cccnc1)c1ccc(F)cc1	nt	nt	nt	nt	13	nt	nt	nt	nt	nt	nt
C[C@@H]1O[C@@H](O[C@H]2[C@H](O)[C@@H](O)[C@H](Oc3c(-c4ccc(O)c(O)c4)oc4cc(O)cc(O)c4c3=O)O[C@@H]2CO)[C@H](O)[C@H](O)[C@H]1O	2	-3	8	nt	nt	7	nt	nt	nt	nt	nt
Cc1c(Br)c(O)c(Br)c2sc(=O)oc12	16*	42*	33*	4	4	55*	9	5	2	-8	14*	TDP2 inh conf=16
CSCC(C)N1CCC(n2nccc2NC(=O)CCCc2ccccc2)CC1 (stereo not drawn)	10	-8	1	-5	nt	-1	nt	nt	nt	nt	nt
O=C(CCS(=O)(=O)c1ccc(Br)cc1)N1CCN(c2ccc(F)cc2)CC1	26*	3	73*	nt	2	19*	9	2	-5	19	10
COc1cccc(-n2c(SCC(=O)NCCc3ccccc3)nnc2-c2ccoc2C)c1	17*	21	28*	nt	49	14*	3	4	-2	10	-7
O=c1oc2c(-c3ccc([N+](=O)[O-])cc3)cc(O)cc2s1	21*	18	30*	8	-1	25*	10	7	1	-4	-4
COc1cccc(Nc2nc(C(N)C(C)C)cs2)n1 (stereo not drawn)	6	-3	3	-3	2	1	nt	nt	nt	nt	nt
Cc1cc2nc3c(=O)[nH]c(=S)[nH]c3nc2cc1NC(=O)C(F)(F)F	33*	3	28*	11	nt	74*	-11	-12	12*	-42	5
COc1ccc(NC(=O)CSc2nnc(-c3ccco3)c(-c3ccco3)n2)cc1OC	-4	3	-7	nt	3	1	nt	nt	nt	nt	nt
COC(=O)C1CCN(C(=O)c2cc(-c3ccco3)nc3ccccc23)CC1	22*	-2	40*	58*	4	28*	30*	22*	15*	-74	49*
CC(=O)c1sc2nc(-c3ccco3)ccc2c1N	45*	1	92*	64*	-1	59*	28*	7	8	-29	4
CCCCn1nnnc1C1(C)CCC(=O)N1CCCn1ccnc1 (stereo not drawn)	14*	7	17	15	nt	16*	17	16*	4	-13	7
